{"source": "paper PMC7528620", "about": "(Clinical cancer research : an official journal of the …, 2019)", "key": {"[1]": {"tested_on": "patients with advanced solid tumors", "settings": "36 patients with advanced solid tumors; cited from earlier work"}, "[2]": {"tested_on": "advanced malignancies", "assay": "Objective response assessment, study INCB 54329-101", "assay_type": "in vivo, human", "outline": "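Open-label phase 1/2 monotherapy study in adults (≥18 y) with relapsed/refractory advanced malignancies and ECOG ≤1. Oral dosing was 15–30 mg QD or 15–25 mg BID, continuous or intermittent (5/2, 4/3, 7/7 days on/off), in 21-day cycles. Part 2 used intrapatient titration from 20 mg BID. Response was assessed with malignancy-specific criteria in patients with ≥1 dose, measurable/evaluable baseline disease and ≥1 post-baseline assessment.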"}, "[3]": {"target": "CYP2C19 (Homo sapiens, UniProt P33261)", "sequence (P33261 whole entry)": "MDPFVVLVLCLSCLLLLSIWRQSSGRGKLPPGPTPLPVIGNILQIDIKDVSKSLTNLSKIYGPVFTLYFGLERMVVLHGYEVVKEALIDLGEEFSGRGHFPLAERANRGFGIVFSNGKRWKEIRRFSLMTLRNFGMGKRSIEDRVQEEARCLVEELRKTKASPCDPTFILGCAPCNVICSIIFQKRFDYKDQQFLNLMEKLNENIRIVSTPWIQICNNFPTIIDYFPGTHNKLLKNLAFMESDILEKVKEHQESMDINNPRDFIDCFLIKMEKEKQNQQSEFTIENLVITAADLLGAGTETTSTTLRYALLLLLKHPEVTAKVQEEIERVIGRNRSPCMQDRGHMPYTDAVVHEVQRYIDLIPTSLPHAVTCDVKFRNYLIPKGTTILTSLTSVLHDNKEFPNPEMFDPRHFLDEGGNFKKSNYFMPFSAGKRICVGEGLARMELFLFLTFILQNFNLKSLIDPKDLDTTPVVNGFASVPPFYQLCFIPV", "assay": "In vitro metabolism studies", "assay_type": "in vitro ADME"}, "[4]": {"assay": "Plasma pharmacokinetics, study INCB 54329-101", "assay_type": "in vivo, human", "outline": "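Plasma PK used noncompartmental analysis in patients given ≥1 dose with ≥1 PK sample. Oral dosing was 15–30 mg QD or 15–25 mg BID, continuous or intermittent; the first 3 patients also received a single 5-mg PK dose at day 0. Steady-state oral clearance (CLss/F) and terminal half-life are reported as mean with SD.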"}, "[5]": {"target": "CYP3A4 (Homo sapiens, UniProt P08684)", "sequence (P08684 whole entry)": "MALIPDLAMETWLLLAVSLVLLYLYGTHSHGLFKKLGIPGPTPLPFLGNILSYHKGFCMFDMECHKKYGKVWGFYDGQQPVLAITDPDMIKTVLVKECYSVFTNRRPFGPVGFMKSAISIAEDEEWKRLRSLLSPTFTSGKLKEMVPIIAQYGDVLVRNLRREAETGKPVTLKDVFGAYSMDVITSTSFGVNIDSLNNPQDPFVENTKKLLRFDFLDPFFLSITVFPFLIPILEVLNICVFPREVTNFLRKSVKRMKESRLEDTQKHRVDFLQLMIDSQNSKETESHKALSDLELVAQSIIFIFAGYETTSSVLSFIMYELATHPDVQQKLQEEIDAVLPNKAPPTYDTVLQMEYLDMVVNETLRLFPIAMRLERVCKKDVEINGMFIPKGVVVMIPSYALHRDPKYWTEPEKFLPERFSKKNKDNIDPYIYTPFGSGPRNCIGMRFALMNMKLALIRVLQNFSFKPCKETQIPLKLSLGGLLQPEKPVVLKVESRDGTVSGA", "assay": "In vitro metabolism studies", "assay_type": "in vitro ADME"}, "[6]": {"tested_on": "patients with advanced malignancies", "assay": "Safety and tolerability, phase 1/2 study INCB 54329-101", "assay_type": "in vivo", "settings": "for TRAEs (any): all treatment groups; for TRAE thrombocytopenia: incl. platelet counts decreased"}}, "note": "Marks after values point to notes of the source that are not given here."}
{"compound": "Cc1noc(C)c1-c1cnc2c(-c3ccc(C(=O)O)cc3)cn([C@@H](C)c3ccccn3)c2c1", "note": "[PLX51107]", "values": [{"measurement": "INR increase, patients", "setting": "[1]", "value": 17, "unit": "%"}]}
{"compound": "Cc1noc(C)c1-c1ccc2[nH]c(=O)n3c2c1OC[C@@H]3c1ccccn1", "note": "[INCB054329]", "values": [{"measurement": "confirmed clinical response", "setting": "[2]; 69 patients", "value": "none and no confirmed clinical responses"}, {"measurement": "patients with stable disease as best response", "setting": "[2]; all with solid tumors", "value": "Twenty-one"}, {"measurement": "patients who maintained SD for ≥6 months", "setting": "[2]; in vivo", "value": 4, "unit": "patients"}, {"measurement": "discontinuation, primary reason disease progression", "setting": "[2]; n = 69", "value": "53 (77) n (%)"}, {"measurement": "metabolism by CYP2C19", "setting": "[3]", "value": "metabolized"}, {"measurement": "half-life", "setting": "[4]; as summarised in discussion", "value": "< 5", "unit": "h"}, {"measurement": "oral clearance CLss/F, mean [SD]", "setting": "[4]; overall, oral dosing, patients", "value": "95.5 [135] L/h"}, {"measurement": "terminal elimination half-life t1/2, mean [SD]", "setting": "[4]; overall, oral dosing, patients", "value": "2.24 [2.03] hours"}, {"measurement": "metabolism by CYP3A4", "setting": "[5]", "value": "metabolized"}, {"measurement": "patients with ≥1 any grade TRAE", "setting": "[6]; 69 enrolled patients", "value": 78, "unit": "%"}, {"measurement": "MTD per protocol", "setting": "[6]; Part 1 TGA", "value": "not reached"}, {"measurement": "DLTs", "setting": "[6]; Part 1 TGA, both grade 4 thrombocytopenia at 30 mg QD and 22.5 mg BID", "value": 2, "unit": "DLTs"}, {"measurement": "DLTs", "setting": "[6]; Part 1 TGB, 20 mg BID", "value": "No DLTs"}, {"measurement": "TRAEs leading to dose interruptions", "setting": "[6]; Part 1 TGB, due to grade 3 hyperglycemia", "value": 2, "unit": "patients"}, {"measurement": "tolerability of the 20 mg BID starting dose", "setting": "[6]; Part 2 dose titration", "value": "not tolerated"}, {"measurement": "patients requiring dose interruption due to TRAEs", "setting": "[6]; Part 2 dose titration, 20 mg BID start, 11 patients", "value": 45, "unit": "%"}, {"measurement": "incidence of TRAE anemia", "setting": "[6]; any grade", "value": 10, "unit": "%"}, {"measurement": "incidence of TRAE decreased appetite", "setting": "[6]; any grade", "value": 26, "unit": "%"}, {"measurement": "incidence of TRAE fatigue", "setting": "[6]; any grade", "value": 29, "unit": "%"}, {"measurement": "incidence of TRAE nausea", "setting": "[6]; any grade", "value": 35, "unit": "%"}, {"measurement": "incidence of TRAE thrombocytopenia", "setting": "[6]; any grade", "value": 33, "unit": "%"}, {"measurement": "incidence of TRAE vomiting", "setting": "[6]; any grade", "value": 10, "unit": "%"}, {"measurement": "TRAEs (any)", "setting": "[6]; any grade, n = 69", "value": "54 (78) n (%)"}, {"measurement": "TRAE anemia", "setting": "[6]; any grade, n = 69", "value": "7 (10) n (%)"}, {"measurement": "TRAE decreased appetite", "setting": "[6]; any grade, n = 69", "value": "18 (26) n (%)"}, {"measurement": "TRAE diarrhea", "setting": "[6]; any grade, n = 69", "value": "12 (17) n (%)"}, {"measurement": "TRAE dysgeusia", "setting": "[6]; any grade, n = 69", "value": "9 (13) n (%)"}, {"measurement": "TRAE fatigue", "setting": "[6]; any grade, n = 69", "value": "20 (29) n (%)"}, {"measurement": "TRAE hyperglycemia", "setting": "[6]; any grade, n = 69", "value": "3 (4)^c n (%)"}, {"measurement": "TRAE nausea", "setting": "[6]; any grade, n = 69", "value": "24 (35) n (%)"}, {"measurement": "TRAE vomiting", "setting": "[6]; any grade, n = 69", "value": "7 (10) n (%)"}, {"measurement": "TRAE thrombocytopenia", "setting": "[6]; any grade, n = 69", "value": "23 (33) n (%)"}, {"measurement": "incidence of TRAE AST increased", "setting": "[6]; grade ≥3", "value": 4, "unit": "%"}, {"measurement": "incidence of TRAE anemia", "setting": "[6]; grade ≥3", "value": 6, "unit": "%"}, {"measurement": "incidence of TRAE hyperglycemia", "setting": "[6]; grade ≥3", "value": 3, "unit": "%"}, {"measurement": "incidence of TRAE neutropenia", "setting": "[6]; grade ≥3", "value": 6, "unit": "%"}, {"measurement": "TRAEs (any)", "setting": "[6]; grade ≥3, n = 69", "value": "16 (23) n (%)"}, {"measurement": "TRAE anemia", "setting": "[6]; grade ≥3, n = 69", "value": "4 (6) n (%)"}, {"measurement": "TRAE decreased appetite", "setting": "[6]; grade ≥3, n = 69", "value": "0 (0) n (%)"}, {"measurement": "TRAE diarrhea", "setting": "[6]; grade ≥3, n = 69", "value": "0 (0) n (%)"}, {"measurement": "TRAE dysgeusia", "setting": "[6]; grade ≥3, n = 69", "value": "0 (0) n (%)"}, {"measurement": "TRAE fatigue", "setting": "[6]; grade ≥3, n = 69", "value": "0 (0) n (%)"}, {"measurement": "TRAE hyperglycemia", "setting": "[6]; grade ≥3, n = 69", "value": "2 (3) n (%)"}, {"measurement": "TRAE nausea", "setting": "[6]; grade ≥3, n = 69", "value": "1 (1) n (%)"}, {"measurement": "TRAE vomiting", "setting": "[6]; grade ≥3, n = 69", "value": "1 (1) n (%)"}, {"measurement": "TRAE thrombocytopenia", "setting": "[6]; grade ≥3, n = 69", "value": "9 (13) n (%)"}, {"measurement": "deaths deemed treatment-related", "setting": "[6]; in vivo", "value": "none"}, {"measurement": "discontinuation, primary reason adverse event", "setting": "[6]; n = 69", "value": "2 (3) n (%)"}, {"measurement": "discontinuation, primary reason death", "setting": "[6]; n = 69", "value": "1 (1) n (%)"}, {"measurement": "TRAEs leading to dose interruptions", "setting": "[6]; overall", "value": 29, "unit": "%"}, {"measurement": "TRAEs leading to dose reductions", "setting": "[6]; overall", "value": 7, "unit": "%"}, {"measurement": "dose interruptions due to thrombocytopenia", "setting": "[6]; overall", "value": 17, "unit": "%"}, {"measurement": "patients who discontinued treatment due to TRAEs", "setting": "[6]; overall", "value": 4, "unit": "%"}, {"measurement": "serious TRAE anemia", "setting": "[6]; overall", "value": 2, "unit": "patients"}, {"measurement": "serious TRAE thrombocytopenia", "setting": "[6]; overall", "value": 4, "unit": "patients"}, {"measurement": "patients experiencing serious TRAEs", "setting": "[6]; overall, n = 69", "value": 7, "unit": "patients"}]}
